Data taken from ChEMBL document CHEMBL2021854, “2-Aminopyrimidine based 4-aminoquinoline anti-plasmodial agents. Synthesis, biological activity, structure-activity relationship and mode of action studies” (Eur J Med Chem, 2012).

Tests used:
[1] = Inhibition of beta-hematin formation assessed as Ferriprotoporphyrin IX biomineralisation after 24 hrs; format: functional
How it was run: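 Hemin (0.5 mg/ml in DMSO) was mixed with 0.5 M sodium acetate pH 4.4 and compound, then incubated for 24 h at 37 °C. The pellet was washed with DMSO to remove unreacted hemin and dissolved in 0.1 N NaOH, with A405 read. Percent inhibition was taken versus solvent control, and IC50 by curve fitting.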

Coxsackievirus B4 [2] = assay: Antiviral activity against Coxsackie virus B4 infected in human HeLa cells assessed as inhibition of virus-induced cytopathogenicity after 4 days; format: functional, organism-based; settings: Enterovirus B, 96 h
How it was run: (§1)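 Confluent HEL, Vero or HeLa monolayers were inoculated with 100 CCID50 of virus in the presence of varying concentrations of compound. Cytopathicity was scored when it reached completion in untreated, virus-infected control cultures.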

Influenza A virus [3] = assay: Antiviral activity against Influenza A virus H3N2 infected in MDCK cells assessed as inhibition of virus-induced cytopathogenicity after 4 days by colorimetric formazan-based MTS assay; format: functional, organism-based; settings: 96 h
Influenza A virus [4] = assay: Antiviral activity against Influenza A virus H1N1 infected in MDCK cells assessed as inhibition of virus-induced cytopathogenicity after 4 days by colorimetric formazan-based MTS assay; format: functional, organism-based; settings: 96 h
[5] = Cytotoxicity against african green monkey Vero cells assessed as minimum compound concentration required to causes microscopically detectable alteration of normal cell morphology; format: cell-based; settings: chlorocebus sabaeus
How it was run: (§2)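 Confluent, non-proliferating cell cultures were exposed to the compounds. The endpoint was the minimum concentration producing a microscopically detectable alteration of normal cell morphology.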

Human respirovirus 3 = assay: Antiviral activity against Parainfluenza-3 virus infected in african green monkey Vero cells assessed as inhibition of virus-induced cytopathogenicity after 4 days; format: functional, organism-based; settings: Human respirovirus 3, Vero, 96 h; how it was run: as §1
Sindbis virus = assay: Antiviral activity against Sindbis virus infected in african green monkey Vero cells assessed as inhibition of virus-induced cytopathogenicity after 4 days; format: functional, organism-based; settings: 96 h; how it was run: as §1
[6] = system: Respiratory syncytial virus; assay: Antiviral activity against Respiratory syncytial virus infected in human HeLa cells assessed as inhibition of virus-induced cytopathogenicity after 4 days; format: functional, organism-based; settings: 96 h; how it was run: as §1
[7] = (§3) Cytotoxicity against MDCK cells assessed as cell viability by colorimetric formazan-based MTS assay; set-up: species or system Canis lupus familiaris; settings: dog, MDCK cells
How it was run: (§4)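 Cytotoxicity on MDCK cells; 50% cytotoxic concentration from cell viability measured by colorimetric formazan-based MTS assay.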

[8] = system: Vesicular stomatitis virus; assay: Antiviral activity against Vesicular stomatitis virus infected in HeLa cells assessed as inhibition of virus-induced cytopathogenicity after 4 days; format: functional, organism-based; settings: 96 h
How it was run: (§5)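 Confluent HEL or HeLa monolayers infected with 100 CCID50 of virus in the presence of varying compound concentrations.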

[9] = Cytotoxicity against human HeLa cells assessed as minimum compound concentration required to causes microscopically detectable alteration of normal cell morphology; format: cell-based; how it was run: as §2
[10] = Cytotoxicity against MDCK cells assessed as minimum compound concentration required to causes microscopically detectable alteration of normal cell morphology; format: cell-based, Canis lupus familiaris; settings: dog; how it was run: as §2
Influenza B virus [11] = assay: Antiviral activity against Influenza B virus infected in MDCK cells assessed as reduction visual scoring of virus-induced cytopathogenicity after 4 days; format: functional, organism-based; settings: 96 h
How it was run: (§6)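 MDCK monolayers infected with 100 CCID50 of influenza A (H1N1 or H3N2) or influenza B, with varying compound concentrations. Cytopathicity read when untreated infected controls reached complete CPE.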

Punta Toro virus = assay: Antiviral activity against Punta Toro virus infected in african green monkey Vero cells assessed as inhibition of virus-induced cytopathogenicity after 4 days; format: functional, organism-based; settings: 96 h; how it was run: as §1
Plasmodium falciparum [12] = assay: Resistant factor, ratio of IC50 for chloroquine-resistant Plasmodium falciparum K1 to IC50 for chloroquine-sensitive Plasmodium falciparum 3D7; format: functional
How it was run: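 Resistance factor computed as IC50 against K1 divided by IC50 against 3D7, both from the [3H]hypoxanthine incorporation assay.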

Human betaherpesvirus 5 [13] = assay: Antiviral activity against Human cytomegalovirus Davis infected in HEL cells assessed as inhibition of virus plaque formation after 4 days; format: functional, organism-based; settings: Human betaherpesvirus 5, Davis, 96 h
Coxsackievirus B4 [14] = assay: Antiviral activity against Coxsackie virus B4 infected in african green monkey Vero cells assessed as inhibition of virus-induced cytopathogenicity after 4 days; format: functional, organism-based; settings: Enterovirus B, 96 h; how it was run: as §1
Felid alphaherpesvirus 1 = assay: Antiviral activity against Feline herpesvirus infected in cat CRFK cells assessed as inhibition of virus-induced cytopathic effect after 4 days by colorimetric formazan-based MTS assay; format: functional, organism-based; settings: Felid alphaherpesvirus 1, CRFK, 96 h
[15] = system: Human immunodeficiency virus 1; assay: Antiviral activity against HIV1 infected in human CEM cells assessed as inhibition of virus-induced cytopathic effect after 4 days; format: functional, organism-based; settings: Human immunodeficiency virus 1, CCRF-CEM, 96 h
How it was run: (§7)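 CEM T-lymphocytes (~3 × 10^5 cells/ml) were infected with HIV-1 IIIB or HIV-2 ROD at ~100 CCID50, then immediately plated with a range of compound concentrations. Giant cell formation was scored microscopically after 4 days at 37 °C. Cytostatic activity was tested in parallel in uninfected CEM cells.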

Human alphaherpesvirus 3 [16] = assay: Antiviral activity against […] expressing thymidine kinase infected in HEL cells assessed as reduction of virus plaque formation after 4 days; format: functional, cell-based; settings: Human alphaherpesvirus 3, strain Oka vaccine, 96 h
Plasmodium falciparum [17] = assay: Antiplasmodial activity chloroquine-sensitive Plasmodium falciparum 3D7 infected in human A+ erythrocytes assessed as inhibition of [3H]-hypoxanthine incorporation after 24 hrs by scintillation counting; format: functional, organism-based
Influenza A virus [18] = assay: Antiviral activity against Influenza A virus H1N1 infected in MDCK cells assessed as reduction visual scoring of virus-induced cytopathogenicity after 4 days; format: functional, organism-based; settings: 96 h; how it was run: as §6
Human alphaherpesvirus 1 [19] = assay: Antiviral activity against HSV1 KOS infected in HEL cells assessed as inhibition of virus-induced cytopathogenicity after 4 days; format: functional, organism-based; settings: Human alphaherpesvirus 1, KOS, 96 h; how it was run: as §5
[20] = Inhibition of beta-hematin formation assessed as Ferriprotoporphyrin IX biomineralisation at 1 mg/ml after 24 hrs; format: functional
How it was run: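 Hemin chloride (0.5 mg/ml in DMSO) mixed with 0.5 M sodium acetate buffer pH 4.4 and drug or solvent control, incubated 37 °C for 24 h. Pellet washed with DMSO to remove unreacted hemin, dissolved in 0.1 N NaOH, absorbance read at 405 nm; percent inhibition relative to control. Highest concentration tested 1 mg/ml.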

[21] = system: Vesicular stomatitis virus; assay: Antiviral activity against Vesicular stomatitis virus infected in HEL cells assessed as inhibition of virus-induced cytopathogenicity after 4 days; format: functional, organism-based; settings: 96 h; how it was run: as §5
Human alphaherpesvirus 3 [22] = assay: Antiviral activity against thymidine kinase-deficient […] infected in HEL cells assessed as reduction of virus plaque formation after 4 days; format: functional, organism-based; settings: Human alphaherpesvirus 3, 07-1, HEL, 96 h
Human alphaherpesvirus 2 = assay: Antiviral activity against HSV2 G infected in HEL cells assessed as inhibition of virus-induced cytopathogenicity after 4 days; format: functional, organism-based; settings: Human alphaherpesvirus 2, strain G, 96 h; how it was run: as §1
Plasmodium falciparum [23] = assay: Antiplasmodial activity chloroquine-resistant Plasmodium falciparum K1 infected in human A+ erythrocytes assessed as inhibition of [3H]-hypoxanthine incorporation after 24 hrs by scintillation counting; format: functional, organism-based
MDCK = assay: as §3; set-up: species or system Canis lupus familiaris; settings: dog, mdck; how it was run: as §4
Influenza A virus [24] = assay: Antiviral activity against Influenza A virus H3N2 infected in MDCK cells assessed as reduction visual scoring of virus-induced cytopathogenicity after 4 days; format: functional, organism-based; settings: 96 h; how it was run: as §6
[25] = Cytotoxicity against cat CRFK cells assessed as cell viability by colorimetric formazan-based MTS assay; set-up: species or system Felis catus; settings: crfk
HeLa = assay: Cytotoxicity against human HeLa cells assessed as cell viability by colorimetric formazan-based MTS assay
[26] = system: Mammalian orthoreovirus 1; assay: Antiviral activity against Reovirus-1 infected in african green monkey Vero cells assessed as inhibition of virus-induced cytopathogenicity after 4 days; format: functional, organism-based; settings: Mammalian orthoreovirus 1, Vero, 96 h; how it was run: as §1
Human betaherpesvirus 5 [27] = assay: Antiviral activity against Cytomegalovirus AD-169 infected in HEL cells assessed as inhibition of virus plaque formation after 4 days; format: functional, organism-based; settings: Human betaherpesvirus 5, AD169, HEL, 96 h
[28] = Selectivity index, ratio of CC50 for MDCK cells to IC50 for chloroquine-resistant Plasmodium falciparum K1; format: functional
How it was run: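 Selectivity index computed as MTS-based CC50 on MDCK cells divided by IC50 against P. falciparum K1.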

[29] = system: Feline infectious peritonitis virus; assay: Antiviral activity against FIPV infected in cat CRFK cells assessed as inhibition of virus-induced cytopathic effect after 4 days by colorimetric formazan-based MTS assay; format: functional, cell-based; settings: Alphacoronavirus 1, CRFK, 96 h
[30] = system: Human immunodeficiency virus 2; assay: Antiviral activity against HIV2 infected in human CEM cells assessed as inhibition of virus-induced cytopathic effect after 4 days; format: functional, organism-based; settings: Human immunodeficiency virus 2, CCRF-CEM, 96 h; how it was run: as §7
Human alphaherpesvirus 1 [31] = assay: Antiviral activity against thymidine kinase-deficient acyclovir-resistant HSV1 KOS infected in HEL cells assessed as inhibition of virus-induced cytopathogenicity after 4 days; format: functional, organism-based; settings: Human alphaherpesvirus 1, KOS, 96 h; how it was run: as §5
[32] = Cytotoxicity against human HEL cells assessed as minimum compound concentration required to causes microscopically detectable alteration of normal cell morphology; format: cell-based; how it was run: as §2
Influenza B virus [33] = assay: Antiviral activity against Influenza B virus infected in MDCK cells assessed as inhibition of virus-induced cytopathogenicity after 4 days by colorimetric formazan-based MTS assay; format: functional, organism-based; settings: 96 h

SMILES	IC50 [1] [µM]	EC50 (Coxsackievirus B4 [2]) [µM]	EC50 (Influenza A virus [3]) [µM]	EC50 (Influenza A virus [4]) [µM]	MCC [5] [µM]	EC50 (Human respirovirus 3) [µM]	EC50 (Sindbis virus) [µM]	EC50 [6] [µM]	EC50 [8] [µM]	MCC [9] [µM]	MCC [10] [µM]	EC50 (Influenza B virus [11]) [µM]	EC50 (Punta Toro virus) [µM]	Ratio IC50 (Plasmodium falciparum [12])	EC50 (Human betaherpesvirus 5 [13]) [µM]	EC50 (Coxsackievirus B4 [14]) [µM]	EC50 (Felid alphaherpesvirus 1) [µM]	EC50 [15] [µM]	EC50 (Human alphaherpesvirus 3 [16]) [µM]	IC50 (Plasmodium falciparum [17]) [µM]	also measured
C=C[C@H]1CN2CC[C@H]1C[C@H]2[C@H](O)c1ccnc2ccc(OC)cc12 [QUININE]	324	–	–	–	–	–	–	–	–	–	–	–	–	–	–	–	–	–	–	–	–
CCN(CC)CCCC(C)Nc1ccnc2cc(Cl)ccc12 (stereo not given) [CHLOROQUINE]	18	–	–	–	–	–	–	–	–	–	–	–	–	–	–	–	–	–	–	–	–
NC(=O)c1ncn([C@@H]2O[C@H](CO)[C@@H](O)[C@H]2O)n1 [RIBAVIRIN]	–	> 250	5.6	6.7	> 250	29	> 250	> 250	> 250	> 250	> 100	7	–	–	–	–	–	–	–	–	CC50 [7]: > 100 µM
Cc1nc(NCCCNc2ccnc3cc(Cl)ccc23)nc(-c2cccc([N+](=O)[O-])c2)c1C(=O)OC(C)C	–	> 4	> 0.16	> 0.16	100	> 20	> 20	> 4	> 4	20	0.8	> 0.16	> 20	0.385	> 4	> 20	> 4	> 2	4	0.599	EC50 (Influenza A virus [18]): > 0.16 µM; EC50 (Human alphaherpesvirus 1 [19]): > 4 µM; inhibition [20]: 79%; EC50 [21]: > 4 µM; EC50 (Human alphaherpesvirus 3 [22]): > 4 µM; EC50 (Human alphaherpesvirus 2): > 4 µM; IC50 (Plasmodium falciparum [23]): 0.231 µM; CC50 (MDCK): 0.5 µM; EC50 (Influenza A virus [24]): > 0.16 µM; CC50 [25]: 7.7 µM; CC50 (HeLa): 1.04 µM; EC50 [26]: > 20 µM; EC50 (Human betaherpesvirus 5 [27]): > 4 µM; Ratio CC50/IC50 [28]: 2.1; EC50 [29]: > 4 µM; EC50 [30]: > 10 µM; EC50 (Human alphaherpesvirus 1 [31]): > 4 µM; MCC [32]: 20 µM; EC50 (Influenza B virus [33]): > 0.16 µM
CCOC(=O)c1c(C)nc(NCCCCNc2ccnc3cc(Cl)ccc23)nc1C	–	> 20	> 0.8	> 0.8	100	> 20	> 20	> 20	> 20	≥ 20	4	> 0.8	> 20	39.422	5.23	> 20	> 4	> 2	9.26	0.0421	EC50 (Influenza A virus [18]): > 0.8 µM; EC50 (Human alphaherpesvirus 1 [19]): > 100 µM; inhibition [20]: 100%; EC50 [21]: > 100 µM; EC50 (Human alphaherpesvirus 3 [22]): > 20 µM; EC50 (Human alphaherpesvirus 2): > 20 µM; IC50 (Plasmodium falciparum [23]): 1.66 µM; CC50 (MDCK): 0.8 µM; EC50 (Influenza A virus [24]): > 0.8 µM; CC50 [25]: 14.5 µM; CC50 (HeLa): 6.07 µM; EC50 [26]: > 20 µM; EC50 (Human betaherpesvirus 5 [27]): > 4 µM; Ratio CC50/IC50 [28]: 0.48; EC50 [29]: > 4 µM; EC50 [30]: > 2 µM; EC50 (Human alphaherpesvirus 1 [31]): > 100 µM; MCC [32]: > 20 µM; EC50 (Influenza B virus [33]): > 0.8 µM
